Paper PMC3933949 (Bioorganic & medicinal chemistry, 2012)
Where “and” joins values, the source holds several entries; their conditions need not be identical. Equal values may be shown once. Values belong to the molecule of their own block, whether it stands above or below them.

What was measured:
[1] = molecular target: T1, recombinant human aromatase (CYP19) (Homo sapiens, UniProt P11511); experiment: Fluorescence-based aromatase activity assay; assay type: biochemical; details: for increase in inhibition potency compared to model compound 1a: ratio of aromatase IC50 values versus 1a; for aromatase inhibition (in words): recombinant human aromatase, fluorescence assay
T1 sequence (P11511 1-503): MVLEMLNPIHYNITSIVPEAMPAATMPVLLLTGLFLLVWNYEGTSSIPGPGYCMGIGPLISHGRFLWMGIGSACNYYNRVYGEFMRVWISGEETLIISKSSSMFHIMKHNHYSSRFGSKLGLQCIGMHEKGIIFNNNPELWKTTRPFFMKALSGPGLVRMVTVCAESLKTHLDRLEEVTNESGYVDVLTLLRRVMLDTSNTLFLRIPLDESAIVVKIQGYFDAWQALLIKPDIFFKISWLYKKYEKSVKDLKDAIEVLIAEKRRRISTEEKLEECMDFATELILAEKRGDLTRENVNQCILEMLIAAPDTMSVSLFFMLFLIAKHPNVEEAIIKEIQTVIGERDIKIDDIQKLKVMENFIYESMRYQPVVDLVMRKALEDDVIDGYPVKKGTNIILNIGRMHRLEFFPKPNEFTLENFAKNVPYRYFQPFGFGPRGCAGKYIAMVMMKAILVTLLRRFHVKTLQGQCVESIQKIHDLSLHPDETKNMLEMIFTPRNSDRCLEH
Procedure, shortened: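 Baculovirus/insect-cell-expressed human aromatase with P450 reductase; 3-fold serial dilutions from acetonitrile stocks, preincubated 10 min at 37 °C with NADPH-regenerating cofactor mix (pH 7.5). Enzyme/MFC solution (pH 7.4) was added, then 30 min at 37 °C, Tris stop, fluorescence ex 409/em 530 nm. Interfering compounds: DBF substrate, 2 h, NaOH stop.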

[2] = system: aromatase; details: cited from earlier work; for aromatase inhibition of naturally occurring isoflavones (in words): literature background

increase in inhibition potency compared to model compound 1a [1]: threefold
Compound: COc1cc(OC)cc(C2COc3ccccc3C2=O)c1 (stereo not shown) [Compound 2g, 3-(3,5-Dimethoxyphenyl)chroman-4-one]

increase in inhibition potency compared to model compound 1a [1]: 12 fold
Compound: O=C1c2ccccc2OCC1c1ccc(Oc2ccccc2)cc1 (stereo not shown) [Compound 1h, 3-(4-Phenoxyphenyl)chroman-4-one]

aromatase inhibition (in words) [1]: Enhanced inhibitory effects
Compound: O=C1c2cc(Cl)ccc2OCC1c1ccccc1 (stereo not shown) [Compound 4b, 6-Chloro-3-phenylchroman-4-one]

Compound: O=c1c(-c2ccccc2)coc2ccccc12 [isoflavone, 3-phenylbenzopyrone]
aromatase inhibition of scaffold (in words) ([2]; ref 20b): inactive

Compound: O=c1c(-c2ccc(O)cc2)coc2cc(O)ccc12 [daidzein]
aromatase inhibition of naturally occurring isoflavones (in words) [2]: either inactive or weak inhibitors

Compound: O=C1c2ccccc2OCC1c1ccc(O)c(O)c1 (stereo not shown) [3′,4′-dihydroxyisoflavanone]
IC50 ([2]; aromatase, isoflavanone compounds, ref 20b): 200 µM and ≥ 200 µM

increase in inhibition potency compared to model compound 1a [1]: fivefold
Compound: O=C1c2ccccc2OCC1c1cccnc1 (stereo not shown) [Compound 3b, 3-(Pyridin-3-yl)chroman-4-one]

Compound: O=C1c2ccccc2OCC1c1cc2ccccc2c2ccccc12 (stereo not shown) [Compound 1j, 3-(Phenanthren-9-yl)chroman-4-one]
aromatase inhibition (in words) [1]: no significant inhibition

aromatase inhibition (in words) [1]: no significant inhibition
Compound: O=C1c2ccccc2OCC1c1ccc(-c2ccccc2)cc1 (stereo not shown) [Compound 1i, 3-(Biphenyl-4-yl)chroman-4-one]

aromatase inhibition (in words) [1]: reduced the binding affinity
Compound: CC(C)(C)c1ccc2c(c1)C(=O)C(c1ccccc1)CO2 (stereo not shown) [Compound 4d, 6-tert-Butyl-3-phenylchroman-4-one]

Compound: O=c1c(-c2ccc(O)cc2)coc2cc(O)cc(O)c12 [genistein]
aromatase inhibition of naturally occurring isoflavones (in words) [2]: either inactive or weak inhibitors

Compound: O=C1c2ccccc2OCC1c1ccsc1 (stereo not shown) [Compound 3a, 3-(Thiophen-3-yl)chroman-4-one]
aromatase inhibition (in words) [1]: did not exhibit a significant increase in potency

Compound: COc1cc2c(=O)c(-c3ccc(O)cc3)coc2cc1O [glycitein]
aromatase inhibition of naturally occurring isoflavones (in words) [2]: either inactive or weak inhibitors
